This passage reports inhibition of growth and IC50 results from ChEMBL document CHEMBL1777725, “New class of potent antitumor acylhydrazone derivatives containing furan” (Eur J Med Chem, 2010).

The test system of test [1] is KB. Briefly: Growth inhibition of human KB cells at 10 uM after 48 hrs by SRB assay. The conditions noted are these: read-out: GI. In kind it is functional. In short, it runs like this:
(§1)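 Exponentially growing cells at 1–2.5 ×10⁴ cells/mL, in humidified 5% CO₂, were seeded into 96-well plates. After 24 h, medium containing compound at various concentrations was added, and cells were incubated 48 h. Controls received RPMI-1640 medium only. Viable cell number was read by MTT at 570 nm for HL-60, and by SRB at 540 nm for Bel-7402, BGC-823 and KB.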
(In SRB staining, fixed cells bind dye roughly in proportion to their protein.)

In test [2] the test system is Bel-7402. Briefly: Growth inhibition of human Bel7402 cells at 10 uM after 48 hrs by SRB assay. The test is classed as functional. Conditions: Bel-7402, 48 h, read-out: GI. The procedure, abridged: as §1
The test system of the next test is HL-60. In words: Growth inhibition of human HL60 cells at 10 uM after 48 hrs by MTT assay. In kind it is functional. The conditions noted are these: HL-60, 48 h, read-out: GI. In short, it runs like this:
as §1

Test [3] concerns BGC-823. Briefly: Growth inhibition of human BGC823 cells at 10 uM after 48 hrs by SRB assay. Conditions: BGC-823, 48 h, read-out: GI. The test is classed as functional. The procedure, abridged: as §1
For test [4], the system named is BGC-823. In words: Antitumor activity against human BGC823 cells after 48 hrs by SRB assay. The conditions noted are these: BGC-823, 48 h. In kind it is functional, cell-based. The procedure, abridged:
as §1

Test [5] has as its system KB. In words: Antitumor activity against human KB cells after 48 hrs by SRB assay. In kind it is functional, cell-based. In short, it runs like this: as §1
In test [6] the test system is Bel-7402. In words: Antitumor activity against human Bel7402 cells after 48 hrs by SRB assay. In kind it is functional, cell-based. The conditions noted are these: Bel-7402, 48 h. The procedure, abridged: as §1

With `COc1ccccc1C(=O)N/N=C/c1ccc(-c2ccc(F)cc2F)o1`, the inhibition of growth at 10 µM in the test with KB [1] was 10.1%; in the test on Bel-7402 [2], 1.69%; in the test on HL-60 it was 7.77%; in the test on BGC-823 [3] it was 35.9%.
`O=C(N/N=C/c1ccc(-c2ccccc2F)o1)c1ccc(Cl)cc1`: the inhibition of growth at 10 µM with KB [1] was determined as 4.62%; in the test with Bel-7402 [2] it was 2.96%; in the test with HL-60, 6.13%; with BGC-823 [3] it was 31.5%.
In the case of `O=C(N/N=C/c1ccc(-c2ccc(F)cc2)o1)c1ccccc1O`, the inhibition of growth at 10 µM with KB [1] was 84.6%; in the test on Bel-7402 [2] it was 81.6%; with HL-60, -2.08%; in the test on BGC-823 [3], 71.5%. Further, the IC50 (as a rule, the point on the concentration scale where inhibition reaches its midpoint) with BGC-823 [4] worked out at 9.5 µM; in the test on KB [5], 39 µM; in the test on Bel-7402 [6] it was 15.2 µM.
Turning to `O=C(N/N=C/c1ccc(-c2ccc(Cl)cc2)o1)c1ccccc1`, the inhibition of growth at 10 µM in the test with KB [1] is 3.2%; in the test on Bel-7402 [2], -7.17%; in the test on HL-60, 15.1%; with BGC-823 [3], 19.4%.
On to `O=C(N/N=C/c1ccc(-c2ccc(F)cc2F)o1)c1ccccc1O`, for which the inhibition of growth at 10 µM in the test on KB [1] was 61.8%; in the test with Bel-7402 [2], 63.4%; in the test with HL-60, -9.5%; in the test on BGC-823 [3], 68.4%. Also, the IC50 with BGC-823 [4] stood at 46.6 µM; in the test with KB [5], 55.3 µM; in the test on Bel-7402 [6] it was 19.3 µM.
With `Cc1cccc(C(=O)N/N=C/c2ccc(-c3ccccc3[N+](=O)[O-])o2)c1`, the inhibition of growth at 10 µM was 5.9% in the test with KB [1], 5.67% with Bel-7402 [2], 6.25% with HL-60 and 36.1% in the test on BGC-823 [3].
Consider `O=C(N/N=C/c1ccc(-c2cccc(F)c2)o1)c1ccc(Br)cc1`, for which the inhibition of growth at 10 µM in the test with KB [1] is 26%; with Bel-7402 [2], 28.2%; with HL-60 it was 25.9%; with BGC-823 [3] it was 46.7%.
For the compound `COc1ccccc1/C=N/NC(=O)c1ccc(-c2ccc(F)cc2F)o1`, the inhibition of growth at 10 µM was 59.5% in the test with KB [1], 53.1% in the test with Bel-7402 [2], 27.4% with HL-60 and 66.8% in the test on BGC-823 [3]. Besides, the IC50 in the test on BGC-823 [4] is 81.6 µM; with KB [5] it was over 40 µM; in the test on Bel-7402 [6] it was 24.6 µM.
With `O=C(N/N=C/c1ccc(Cl)cc1)c1ccc(-c2ccccc2F)o1`, the inhibition of growth at 10 µM with KB [1] was determined as 11.3%; in the test on Bel-7402 [2] it was 16.9%; in the test with HL-60, 6.49%; in the test with BGC-823 [3], 32.6%.
Turning to `O=C(N/N=C/c1ccccc1O)c1ccc(-c2ccc(F)cc2)o1`, the inhibition of growth at 10 µM in the test on KB [1] amounted to 53.9%; with Bel-7402 [2], 40%; in the test with HL-60, 13.1%; with BGC-823 [3] it was 74%. For the same compound, the IC50 in the test on BGC-823 [4] was 180 µM; in the test on KB [5], over 40 µM; in the test on Bel-7402 [6], 50.3 µM.
`O=C(N/N=C/c1ccccc1)c1ccc(-c2ccc(Cl)cc2)o1`: the inhibition of growth at 10 µM with KB [1] came out at 17%; in the test with Bel-7402 [2], 2.28%; in the test on HL-60 it was 25.8%; in the test with BGC-823 [3], 33.7%.
As for `O=C(N/N=C/c1ccccc1O)c1ccc(-c2ccc(F)cc2F)o1`, the inhibition of growth at 10 µM with KB [1] came out at 75.2%; in the test on Bel-7402 [2] it was 91.8%; in the test with HL-60, 43.1%; in the test on BGC-823 [3], 79.1%. Also, the IC50 was 9.6 µM with BGC-823 [4], over 40 µM in the test with KB [5] and 8.3 µM in the test on Bel-7402 [6].
With `Cc1cccc(/C=N/NC(=O)c2ccc(-c3ccccc3[N+](=O)[O-])o2)c1`, the inhibition of growth at 10 µM with KB [1] worked out at 10.3%; in the test with Bel-7402 [2], 6.66%; in the test on HL-60, 9.54%; with BGC-823 [3], 31.4%.
The matching figures for `O=C(N/N=C/c1ccccc1Cl)c1ccc(-c2ccc(F)cc2)o1`: 19.3%, 4.81%, -3.22% and 32%.
As for `O=C(N/N=C/c1ccc(O)cc1)c1ccc(-c2ccc(F)cc2)o1`, the inhibition of growth at 10 µM was 11% with KB [1], 10.6% in the test with Bel-7402 [2], 1.07% with HL-60 and 46.3% in the test with BGC-823 [3].
`O=C(N/N=C/c1cccc(Br)c1)c1ccc(-c2ccccc2F)o1`: the inhibition of growth at 10 µM in the test on KB [1] turned out to be 26.5%; with Bel-7402 [2] it was 12.5%; in the test with HL-60 it was 27.6%; with BGC-823 [3], 43.6%.
With `COc1cccc2c1C(=O)c1c(O)c3c(c(O)c1C2=O)C[C@@](O)(C(=O)CO)C[C@@H]3O[C@H]1C[C@H](N)[C@H](O)[C@H](C)O1` [DOXORUBICIN], the IC50 is 4.8 µM in the test on BGC-823 [4], 5.8 µM with KB [5] and 5 µM with Bel-7402 [6].
